RAD52 anneal inh: blocks human RAD52 DNA annealing; actives 0.46% (n = 360,000); recombinant RAD52 DNA annealing, FRET fluorescence; P43351; inhibition, % at 18.7 µM; AID 651710;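 active means every replicate showing at least 50% inhibition; inconclusive means mean inhibition at least 50% but not in every replicate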
AF4-AF9 inh: inhibitors of human MLL-AF4/AF9 interaction | P42568 | AlphaScreen, biotin-AF4 peptide binding to FLAG-AF9 | inhibition, % at 10 µM | actives 0.47% (n = 350,000);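 active means every replicate reaching a set inhibition limit, whatever the replicate mean, cut at about 25% in these data; inconclusive means mean inhibition reaches that limit but some replicates miss it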
S100A4 MyoIIA: inhibitors of human S100A4 binding to myosin IIA peptide; S100A4/TAMRA-MyoIIA peptide fluorescence polarization; P26447; actives 0.14% (n = 360,000); inhibition, % at 10.7 µM; AID 652163;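 active means mean inhibition of at least 70% across replicates, with every replicate also reaching that level; inconclusive means mean inhibition reaches 70% but some replicates fall short; inactive means mean inhibition below 70%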
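Material: S100A4 monomer (human). Medium: Calcium-containing HEPES buffer, pH 7.2. Probe or stimulus: labelled myosin peptide probe, 5 nM. Compound dosing: one concentration per compound. Timing: polarization read 5 min after assay mix addition, stable 5–60 min. Benchmarks: DMSO as neutral control, TFP as positive control.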
GSIS activator: GLuc luminescence reporter in INS-1E cells, primary screen for activators of glucose-dependent secretion of insulin; INS-1E GLuc reporter insulin secretion, 2-3 h; AID 743287; actives 0.61% (n = 370,000); activation, % at 16.6 µM;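 active means lowest replicate activation of at least 40%, so every replicate reaches that level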
RAD54 inh: blocks human RAD54 Holliday junction branch migration. Q92698. FAM/BHQ fluorescence. inhibition, % at 10.4 µM. actives 0.14% (n = 360,000). AID 602329;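 active means mean normalized replicate activity at least 40 and at least half of replicates scoring 40 or more; inconclusive means only one of the two criteria met; inactive means mean below 40 and under half of replicates reaching 40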;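 further: inhibitors cause a drop in the FAM fluorescence signal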
DNA binder FP: binds DNA, flagging false RAD52 inhibitor hits | shares compounds with RAD52 anneal inh | Salmon sperm DNA/acridine orange FP displacement, DNA binding | AC50, µM | actives 8% (n = 1,000) | AID 652128;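 active means fitted half-maximal concentration for signal loss at or below twice the highest dose tested, in every separate run, actives reach about 64 µM in these data; inconclusive means runs disagree, or flat partial signal loss, or poor fit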
Each line names hits and unclear results; the compound was inactive in the other large screens (follow-up assays come after a bar, where shown). Only some compounds are listed: those with a hit (about 1.3% of all), similar ones and a draw of the others.

Cc1ccc(SCCc2cc[n+](CC(=O)c3ccccc3)cc2)cc1	RAD52 anneal inh 54 (no result: RAD54 inh) | DNA binder FP inactive
CCCNC(=O)N1CCC2(CC1)CN(C(=O)CN1CCOCC1)[C@@H](CO)c1[nH]c3cc(OC)ccc3c12	none (no result: RAD54 inh)
CCN(CC)CCNc1ccc(C)c2sc3ccc(O)cc3c(=O)c12	RAD52 anneal inh 76, AF4-AF9 inh 50 (no result: GSIS activator, RAD54 inh) | DNA binder FP 10µM
CC(C)CN(Cc1c(O)ccc2ccccc12)CC(C)C	none (no result: RAD54 inh)
COc1ccc2c(c1)CC1c3c(cc4c(c3-2)OCO4)CC[N+]1(C)[O-] (centres undefined)	RAD52 anneal inh 82, RAD54 inh 61 | DNA binder FP inconclusive
COc1ccc(C)cc1Nc1n[n+](-c2ccccc2)c(-c2c(OC)ccc3ccccc23)s1	RAD52 anneal inh 102, AF4-AF9 inh 40 | DNA binder FP inactive
Oc1cc(Nc2ccccc2)cc2cccnc12	none
Cc1cc2cc(CNS(=O)(=O)c3ccc4ccccc4c3)ccc2n1C	none
NC(=Nc1ccccc1)NC(=O)c1nc(Cl)c(N)nc1N	RAD54 inh inconclusive
Cc1ccc(-c2n[nH]c(S(C)(=O)=O)c2C#N)cc1	none (no result: AF4-AF9 inh, RAD54 inh)
COc1cc(NC(=O)c2ccc(N3CC4CC(C3)c3cccc(=O)n3C4)c(NC(=O)c3ccncc3)c2)cc(OC)c1OC (centres undefined)	RAD52 anneal inh 85 | DNA binder FP inactive
CC=Cc1ccc2n(c1=O)C[C@@H]1[C@@H](CO)[C@H](C(=O)N(C)C)[C@H]2N1C(=O)c1ccccc1 (mixture of isomers)	none
CC(C)(C)S(=O)N1Cc2cc(C(=O)NCCCN3CCOCC3)nc(-c3cccc(-c4cc5ccccc5o4)c3)c2[C@@H]1CCO (some centres undefined)	none | DNA binder FP inactive
CN(C)CCCN(C(=O)c1ccc2c(c1)CCCC2)c1nc2c(F)cccc2s1	RAD52 anneal inh 75, AF4-AF9 inh 32 | DNA binder FP inactive
NC(COCc1ccccc1)c1csc(Nc2ccc(C(=O)c3ccccc3)cc2)n1 (centres undefined)	RAD52 anneal inh 58 | DNA binder FP inactive
Cc1ccccc1S(=O)(=O)NCC[C@@H]1CC[C@@H](NC(=O)Nc2cccc(Cl)c2)[C@@H](CO)O1	none
CCOC(=O)c1c(-c2ccccc2)oc2ccc(OCC(O)CNCCN(C)C)cc12 (centres undefined)	RAD52 anneal inh 83, AF4-AF9 inh 34 | DNA binder FP inactive
O=S(=O)(c1ccc(=S)[nH]c1)N1CCOCC1	none
COc1ccc(NC(=O)N(C)C[C@@H]2Oc3c(NS(=O)(=O)c4ccc(C)cc4)cccc3C(=O)N([C@H](C)CO)C[C@@H]2C)cc1	AF4-AF9 inh inconclusive (no result: RAD52 anneal inh)
COc1cc2sc3ccc(-c4ccc(CN5CCOCC5)cc4)cc3c(=O)c2cc1OC	RAD52 anneal inh 93 | DNA binder FP inactive
C=CCNc1nc(NCc2cccc(OC)c2)c2sc(-c3ccccc3)cc2n1	RAD52 anneal inh 83 | DNA binder FP inactive
COc1ccc(NC(=O)N(C)C[C@@H]2Oc3ncc(-c4ccc(C#N)cc4)cc3C(=O)N([C@@H](C)CO)C[C@@H]2C)cc1	none
COc1cc(NCCCCC(C)N)c2nccc(C)c2c1 (centres undefined)	RAD52 anneal inh 76 (no result: GSIS activator) | DNA binder FP inactive
CCN(CC)c1ccc(N=Cc2ccc(N(CC)CC)cc2O)cc1	none (no result: RAD52 anneal inh, AF4-AF9 inh, S100A4 MyoIIA, RAD54 inh)
Cc1ccc(-c2nc(N)n(C(=O)c3cccnc3)n2)cc1	none (no result: RAD52 anneal inh, AF4-AF9 inh, S100A4 MyoIIA, GSIS activator)
Cc1ccc(-c2csc(NC(=O)C[n+]3cc(-c4ccccc4)n4c3CCC4)n2)cc1	RAD52 anneal inh 50 | DNA binder FP inactive
CN(C)c1ccc(C=c2c3ccccc3n3c2c2c([n+]3C)CCCC2)cc1	RAD52 anneal inh 89, AF4-AF9 inh 37 (no result: RAD54 inh) | DNA binder FP 6.9µM
CCCc1[nH]nc2c1C(c1ccc(OCCN3CCOCC3)c(OC)c1)C(C#N)=C(N)O2 (centres undefined)	none (no result: RAD52 anneal inh, AF4-AF9 inh, S100A4 MyoIIA, GSIS activator)
C[C@@H]1CCCCO[C@@H](CN(C)C(=O)c2ccccc2)[C@@H](C)CN([C@H](C)CO)C(=O)c2cc(NC(=O)NC3CCCCC3)ccc2O1	none

Screening results deposited in PubChem by Broad Institute.
